This is an account of results in ChEMBL document CHEMBL3817728, “Synthesis, Evaluation, and Mechanism Study of Novel Indole-Chalcone Derivatives Exerting Effective Antitumor Activity Through Microtubule Destabilization in Vitro and in Vivo” (J Med Chem, 2016).

As usually defined, the IC50 is the midpoint of a concentration-inhibition curve. As a reminder, the solubility is the dissolved amount per volume that the medium holds. A low value points to little dissolved substance.

A short description of series [1]: Cytotoxicity against human HCT8/VCT cells assessed as growth inhibition after 48 hrs by MTT assay. The class given is functional, cell-based. In outline: (§1)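 Drug-resistant lines were tested by a 48 h MTT viability assay. IC50 was derived from dose-response curves and reported as mean ± SE of at least three independent experiments.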
Series [2] in a line: Cytotoxicity against human A2780/TAX cells assessed as growth inhibition after 48 hrs by MTT assay. The class given is functional, cell-based. In outline:
as §1

The test system of series [3] is A549. Briefly: Resistance index, ratio of IC50 for human A549/CDDP cells to IC50 for human A549 cells. The class given is functional.
Series [4] can be described thus: Cytotoxicity against human HCT8 cells assessed as cell viability after 48 hrs by MTT assay. Conditions: HCT-8, 48 h. The class given is functional, cell-based. Summed up: (§2)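 Cancer cell lines treated with compound for 48 h, and viability read by MTT assay. IC50 given as mean ± SD from at least three independent experiments.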
(In general: Tetrazolium assays rely on reduction of a dye to a coloured formazan, in cell work by metabolically active cells.)

In series [5] the test system is A2780. Briefly: Resistance index, ratio of IC50 for human A2780/TAX cells to IC50 for human A2780 cells. The class given is functional.
The subject of series [6] is MCF7. Briefly: Resistance index, ratio of IC50 for human MCF7/DX cells to IC50 for human MCF7 cells. The class given is functional.
Series [7] has as its system HCT-8. Briefly: Resistance index, ratio of IC50 for human HCT8/VCT cells to IC50 for human HCT8 cells. The class given is functional.
Series [8] in a line: Cytotoxicity against human A549/CDDP cells assessed as growth inhibition after 48 hrs by MTT assay. The class given is functional, cell-based. Conditions: A549, 48 h. Summed up:
as §1

Series [9] concerns A2780. As to the kind of experiment: Cytotoxicity against human A2780 cells assessed as cell viability after 48 hrs by MTT assay. Conditions: A2780, 48 h. The class given is functional, cell-based. In outline: as §2
Series [10] relates to A549. Briefly: Cytotoxicity against human A549 cells assessed as cell viability after 48 hrs by MTT assay. The class given is functional, cell-based. Conditions: A549, 48 h. Summed up:
as §2

Series [11] is described as follows: Cytotoxicity against human MCF7/DX cells assessed as growth inhibition after 48 hrs by MTT assay. The class given is functional, cell-based. Summed up: as §1
The subject of series [12] is A549. Briefly: Antitumor activity against human A549 cells xenografted in BALB/c nude mouse assessed as tumor growth inhibition at 30 mg/kg, ip administered every other day for 1 month measured every other day post dose relative to vehicle-treated control. The class given is functional. Conditions: read-out: TGI. For orientation: In xenograft studies the graft and the host belong to different species.

Series [13] can be described thus: Metabolic stability in Sprague-Dawley rat liver microsomes assessed as compound remaining at 90 mins in presence of NADPH regenerating system by HPLC method. The class given is ADME. Conditions: read-out: Stability. In outline:
(§3)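 Test compound incubated with rat liver microsomes at 37 ℃ in buffer containing an NADPH regenerating system for the stated time. Remaining parent compound was quantified by HPLC.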
(Microsomes from liver hold many membrane-bound enzymes, among them those of drug oxidation.)

Series [14] is described as follows: Cytotoxicity against human Bel7402 cells assessed as cell viability after 48 hrs by MTT assay. The class given is functional, cell-based. Conditions: Bel-7402, 48 h. In outline:
as §2

A short description of series [15]: Metabolic stability in Sprague-Dawley rat liver microsomes assessed as compound remaining at 30 mins in presence of NADPH regenerating system by HPLC method. The class given is ADME. Conditions: read-out: Stability. In outline: as §3
A short description of series [16]: Metabolic stability in Sprague-Dawley rat liver microsomes assessed as compound remaining at 60 mins in presence of NADPH regenerating system by HPLC method. The class given is ADME. Conditions: read-out: Stability. Summed up: as §3
A short description of series [17]: Metabolic stability in Sprague-Dawley rat liver microsomes assessed as compound remaining at 120 mins in presence of NADPH regenerating system by HPLC method. Conditions: read-out: Stability. The class given is ADME. In outline: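 Rat liver microsomes incubated with compound at 37 ℃ for indicated times in buffer containing NADPH regenerating system; residual parent determined by HPLC.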

The subject of series [18] is HeLa. Briefly: Cytotoxicity against human HeLa cells assessed as cell viability after 48 hrs by MTT assay. The class given is functional, cell-based. In outline: as §2
The subject of series [19] is MCF7. Briefly: Cytotoxicity against human MCF7 cells assessed as cell viability after 48 hrs by MTT assay. The class given is functional, cell-based. Conditions: MCF7, 48 h. In outline: as §2
Series [20] relates to Mus musculus. Briefly: Toxicity in BALB/c nude mouse xenografted with human A549 cells assessed as loss of body weight at 30 mg/kg, ip administered every other day for 1 month measured every other day post dose relative to vehicle-treated control. The class given is organism-based. Conditions: in vivo.
A short description of series [21]: Solubility of the compound in sodium phosphate buffer at pH 7.4 at 25 +/- 1 degC. The class given is physicochemical.

Take `COc1cccc2c1C(=O)c1c(O)c3c(c(O)c1C2=O)C[C@@](O)(C(=O)CO)C[C@@H]3O[C@H]1C[C@H](N)[C@H](O)[C@H](C)O1` [DOXORUBICIN]: the IC50 was 1510 nM in series [1]; 3290 nM in series [2]; 1170 nM in [4]; 3140 nM in series [8]; 980 nM in series [9]; 2170 nM in [10]. Moreover, the IC50 in [11] stood at 50400 nM. For the same compound, the “Ratio IC50” value worked out at 1.44 in series [3], 3.35 in [5], 49.4 in series [6] and 1.29 in series [7].
On to `COc1ccc(/C=C\c2cc(OC)c(OC)c(OC)c2)cc1OP(=O)(O)O` [FOSBRETABULIN], for which, in series [12], the inhibition in vivo at 30 mg/kg worked out at 52.2%.
In the case of `COc1ccc(/C=C\c2cc(OC)c(OC)c(OC)c2)cc1O` [COMBRETASTATIN A4], the remaining at 1.5 h in series [13] is 23.1%. The IC50 was 3 nM in series [14]; 5 nM in [1]; 58 nM in series [2]; 1.7 nM in [4]; 12 nM in [18]; 9 nM in [9]. For the same compound, the IC50 in [10] stood at 5 nM; in [11], 27 nM. The remaining at 0.5 h in [15] was 68.1%. Moreover, the remaining at 1 h in series [16] was found to be 28.6%. In series [17], the remaining at 2 h stood at 20.7%.
With `CC[C@]1(O)C[C@H]2CN(CCc3c([nH]c4ccccc34)[C@@](C(=O)OC)(c3cc4c(cc3OC)N(C=O)[C@H]3[C@@](O)(C(=O)OC)[C@H](OC(C)=O)[C@]5(CC)C=CCN6CC[C@]43[C@@H]65)C2)C1` [VINCRISTINE], the IC50 in series [1] came to 7860 nM; in [2] it was 168 nM; in series [4], 350 nM; in [19] it was 98 nM; in series [8] it was 561 nM; in [9] it was 26 nM. Further, the IC50 in series [10] amounted to 61 nM; in series [11] it was 1260 nM. In addition, the “Ratio IC50” value in [3] was determined as 9.2; in series [5], 6.46; in series [6] it was 12.9; in series [7], 22.5.
Take `COc1ccc2c(/C=C(\C)C(=O)c3cc(OC)c(OC)c(OC)c3)cn(P(=O)([O-])[O-])c2c1.[Na+].[Na+]`: the Activity entry in series [20] is “Non-toxic”. Also, the IC50 turned out to be 61 nM in series [14]; 92 nM in [4]; 38 nM in series [19]; 78 nM in series [18]; 43 nM in series [9]; 56 nM in series [10]. Moreover, in [21], the solubility was determined as 125 mg/mL. Moreover, the inhibition in vivo at 30 mg/kg in series [12] came out at 70.4%.
